Our source for the inhibition in vivo, IC50 and inhibition values is ChEMBL document CHEMBL2413020 (Bioorg Med Chem, 2013).

In assay [1] the test system is Rattus norvegicus. The assay is described as follows: Antiinflammatory activity in Wistar albino rat assessed as inhibition of carrageenan-induced paw edema at 50 mg/kg, po administered 30 mins prior to carrageenan challenge measured at 3 hrs by plethysmometric analysis relative to control. It is filed as functional. The procedure, abridged: (§1)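 Groups of six male Wistar albino rats (200–250 g), fasted 12 h before and during the test. Agents given orally at 50 mg/kg; vehicle controls received tween 80 (95:5). After 30 min, 0.1 mL of 1% w/v carrageenan in saline injected subplantar into the left hind paw. Paw volume by plethysmometer at 0 h (within 30 s) and at 1, 2, 3 and 4 h. % edema inhibition from (Vt−V0) vs control; mean SEM, ANOVA.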
In general terms: Carrageenan injected into the paw causes an acute inflammation.

In assay [2] the target is T1, Prostaglandin G/H synthase 1 (Ovis aries, UniProt P05979).
T1 sequence (P05979 whole entry): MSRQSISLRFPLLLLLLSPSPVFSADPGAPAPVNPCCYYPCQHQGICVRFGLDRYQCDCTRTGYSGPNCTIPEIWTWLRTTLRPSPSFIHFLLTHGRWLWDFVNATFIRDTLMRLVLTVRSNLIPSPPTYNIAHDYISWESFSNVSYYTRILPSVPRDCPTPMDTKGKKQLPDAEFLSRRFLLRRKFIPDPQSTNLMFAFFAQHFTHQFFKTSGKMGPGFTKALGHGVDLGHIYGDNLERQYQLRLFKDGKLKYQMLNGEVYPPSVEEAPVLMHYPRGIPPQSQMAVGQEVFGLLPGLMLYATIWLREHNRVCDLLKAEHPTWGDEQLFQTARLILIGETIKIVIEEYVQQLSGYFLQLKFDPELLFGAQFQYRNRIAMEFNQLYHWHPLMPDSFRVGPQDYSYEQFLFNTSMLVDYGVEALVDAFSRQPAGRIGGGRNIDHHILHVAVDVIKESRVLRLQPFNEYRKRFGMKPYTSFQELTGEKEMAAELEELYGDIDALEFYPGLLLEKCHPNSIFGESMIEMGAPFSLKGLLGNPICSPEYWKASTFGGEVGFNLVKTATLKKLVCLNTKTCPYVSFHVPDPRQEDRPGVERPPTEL
Nature of the assay: Inhibition of ovine COX1 using arachidonic acid as substrate assessed as production of PGF2alpha preincubated for 10 mins followed by substrate addition measured after 2 mins by EIA in presence of stannous chloride. The procedure, abridged: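 Kit-based EIA in 0.1 M Tris-HCl pH 8 with 2 mM phenol. Enzyme and compound preincubated 10 min at 37 °C; arachidonic acid started a 2 min reaction, stopped with 1 M HCl, then stannous chloride 5 min at room temperature. EIA plate incubated 18 h, Ellman's reagent, read at 410 nm.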

For assay [3], the target named is T2, Prostaglandin G/H synthase 1 (Ovis aries) (UniProt P05979).
T2 sequence (whole entry): T1 sequence (P05979 whole entry)
Nature of the assay: Inhibition of ovine COX1 using arachidonic acid as substrate assessed as production of PGF2alpha at 30 uM preincubated for 10 mins followed by substrate addition measured after 2 mins by EIA in presence of stannous chloride relative to control.

The subject of assay [4] is Rattus norvegicus. Nature of the assay: Antiinflammatory activity in Wistar albino rat assessed as inhibition of carrageenan-induced paw edema at 50 mg/kg, po administered 30 mins prior to carrageenan challenge measured at 4 hrs by plethysmometric analysis relative to control. It is filed as functional. The method in brief: as §1
The test system of assay [5] is Rattus norvegicus. Nature of the assay: Antiinflammatory activity in Wistar albino rat assessed as inhibition of carrageenan-induced paw edema at 50 mg/kg, po administered 30 mins prior to carrageenan challenge measured at 2 hrs by plethysmometric analysis relative to control. In kind it is functional. The method in brief: as §1
Assay [6] has as its system Rattus norvegicus. Nature of the assay: Antiinflammatory activity in Wistar albino rat assessed as inhibition of carrageenan-induced paw edema at 50 mg/kg, po administered 30 mins prior to carrageenan challenge measured at 1 hr by plethysmometric analysis relative to control. It is filed as functional. The procedure, abridged:
as §1

In assay [7] the test system is Rattus norvegicus. Nature of the assay: Antiinflammatory activity in Wistar albino rat assessed as inhibition of carrageenan-induced paw edema at 50 mg/kg, ip administered 30 mins prior to carrageenan challenge measured at 1 hr by plethysmometric analysis relative to control. In kind it is functional. The settings on record: route intraperitoneal. The procedure, abridged: (§2)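 Male Wistar albino rats (200–250 g), food withdrawn 12 h before and during the test, in groups of six. Reference drug given ip; controls received tween 80 (95:5). At 30 min, 0.1 mL of 1% w/v carrageenan in saline injected subplantar into the left hind paw. Plethysmometer paw volume read within 30 s, then at 1–4 h. % inhibition vs control (Vt−V0); mean SEM, ANOVA.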

The test system of assay [8] is Rattus norvegicus. The assay is described as follows: Antiinflammatory activity in Wistar albino rat assessed as inhibition of carrageenan-induced paw edema at 50 mg/kg, ip administered 30 mins prior to carrageenan challenge measured at 2 hrs by plethysmometric analysis relative to control. In kind it is functional. The settings on record: route intraperitoneal. The method in brief:
as §2

Assay [9] concerns Rattus norvegicus. The assay is described as follows: Antiinflammatory activity in Wistar albino rat assessed as inhibition of carrageenan-induced paw edema at 50 mg/kg, ip administered 30 mins prior to carrageenan challenge measured at 3 hrs by plethysmometric analysis relative to control. In kind it is functional. Conditions: route intraperitoneal. The procedure, abridged: as §2

In assay [10] the test system is Rattus norvegicus. The assay is described as follows: Antiinflammatory activity in Wistar albino rat assessed as inhibition of carrageenan-induced paw edema at 50 mg/kg, ip administered 30 mins prior to carrageenan challenge measured at 4 hrs by plethysmometric analysis relative to control. In kind it is functional. The settings on record: route intraperitoneal. The procedure, abridged: as §2

Structures are written as SMILES. The source made the active and inactive calls. The rule behind the calls is not given here.

A word on the inhibition in vivo: it is the drop in the measured response relative to a control, in per cent. By IC50 is commonly meant the concentration at which inhibition is half-maximal. A word on the inhibition: it is the share of the control response that was lost under treatment. Take `NC(=S)c1ccc(-n2nc(C(F)(F)F)cc2-c2ccc(Br)cc2)cc1`: the inhibition in vivo at 50 mg/kg with Rattus norvegicus [1] was 72.8%; with Rattus norvegicus [4] it was 60.3%; in the assay on Rattus norvegicus [5], 84.9%; in the assay with Rattus norvegicus [6], 54.5%. In addition, the IC50 in assay [2] amounted to 2350 nM. Besides, the inhibition in assay [3] was determined as 86.1%.

With `Cc1ccc(-c2cc(C(F)(F)F)nn2-c2ccc(C#N)cc2)cc1`, the inhibition in vivo at 50 mg/kg in the assay on Rattus norvegicus [1] was 82.7%; in the assay with Rattus norvegicus [4], 80.2%; in the assay on Rattus norvegicus [5], 87.2%; with Rattus norvegicus [6], 65.7%. For the same molecule, the inhibition result in assay [3] is “inactive”.

Turning to `N#Cc1ccc(-n2nc(C(F)(F)F)cc2-c2ccc3ccccc3c2)cc1`, the inhibition in vivo at 50 mg/kg with Rattus norvegicus [1] came to 59.5%; in the assay with Rattus norvegicus [4], 48%; in the assay with Rattus norvegicus [5], 67.8%; with Rattus norvegicus [6], 84.8%. Besides, the inhibition in assay [3] came out at 20.7%.

Take `COc1ccc2c(c1)c(CC(=O)O)c(C)n2C(=O)c1ccc(Cl)cc1` [INDOMETHACIN]: the inhibition in vivo at 50 mg/kg was found to be 96% with Rattus norvegicus [7], 90.3% with Rattus norvegicus [8], 85% in the assay on Rattus norvegicus [9] and 90.2% with Rattus norvegicus [10].

With `N#Cc1ccc(-n2nc(C(F)(F)F)cc2-c2ccc(Cl)cc2)cc1`, the inhibition in vivo at 50 mg/kg in the assay on Rattus norvegicus [1] was 67.6%; in the assay with Rattus norvegicus [4], 65%; in the assay with Rattus norvegicus [5], 76.5%; in the assay with Rattus norvegicus [6], 26.3%. In assay [3], the inhibition entry is “inactive”.

In the case of `NC(=S)c1ccc(-n2nc(C(F)(F)F)cc2-c2cccs2)cc1`, the inhibition in vivo at 50 mg/kg in the assay on Rattus norvegicus [1] is 57.2%; in the assay on Rattus norvegicus [4] it was 61.5%; in the assay on Rattus norvegicus [5] it was 73.4%; in the assay on Rattus norvegicus [6], 85.9%. Also, the inhibition in [3] was 39.8%.

Consider `NC(=S)c1ccc(-n2nc(C(F)(F)F)cc2-c2ccc(Cl)cc2)cc1`, for which the inhibition in vivo at 50 mg/kg came out at 63% with Rattus norvegicus [1], 61.5% in the assay with Rattus norvegicus [4], 77.4% with Rattus norvegicus [5] and 89.9% with Rattus norvegicus [6]. In addition, the IC50 in assay [2] was 1110 nM. Besides, the inhibition in [3] came to 86.9%.

For `COc1ccc(-c2cc(C(F)(F)F)nn2-c2ccc(C#N)cc2)cc1`, the inhibition in vivo at 50 mg/kg with Rattus norvegicus [1] is 69.9%; in the assay with Rattus norvegicus [4], 54.8%; in the assay on Rattus norvegicus [5], 85.2%; with Rattus norvegicus [6] it was 44.4%.

With `NC(=S)c1ccc(-n2nc(C(F)(F)F)cc2-c2ccco2)cc1`, the inhibition in vivo at 50 mg/kg with Rattus norvegicus [1] came to 58.4%; in the assay with Rattus norvegicus [4], 59.8%; in the assay with Rattus norvegicus [5] it was 77.4%; in the assay with Rattus norvegicus [6], 82.8%. For the same molecule, the IC50 in assay [2] is over 30000 nM. In assay [3], the inhibition amounted to 20.1%.

`N#Cc1ccc(-n2nc(C(F)(F)F)cc2-c2ccc(Br)cc2)cc1`: the inhibition in vivo at 50 mg/kg stood at 83.8% with Rattus norvegicus [1], 86.4% with Rattus norvegicus [4], 88.8% in the assay on Rattus norvegicus [5] and 78.8% with Rattus norvegicus [6]. Moreover, the IC50 in [2] is over 30000 nM. Further, in [3], the inhibition came to 13.4%.

In the case of `NC(=S)c1ccc(-n2nc(C(F)(F)F)cc2-c2ccc(F)cc2)cc1`, the inhibition in vivo at 50 mg/kg was 71.7% with Rattus norvegicus [1], 82.8% with Rattus norvegicus [4], 85.4% in the assay with Rattus norvegicus [5] and 74.8% in the assay with Rattus norvegicus [6]. Besides, the IC50 in assay [2] is over 30000 nM. Also, the inhibition entry in assay [3] was “inactive”.

As to `N#Cc1ccc(-n2nc(C(F)(F)F)cc2-c2ccc(F)cc2)cc1`, the inhibition in vivo at 50 mg/kg came to 84.4% with Rattus norvegicus [1], 90.4% in the assay on Rattus norvegicus [4], 81.1% with Rattus norvegicus [5] and 79.8% in the assay with Rattus norvegicus [6]. The inhibition result in assay [3] is “inactive”.

Regarding `Cc1ccc(-c2cc(C(F)(F)F)nn2-c2ccc(C(N)=S)cc2)cc1`, the inhibition in vivo at 50 mg/kg in the assay on Rattus norvegicus [1] stood at 60.1%; with Rattus norvegicus [4] it was 51.7%; with Rattus norvegicus [5], 79.4%; with Rattus norvegicus [6], 73.7%. The IC50 in [2] is over 30000 nM. In assay [3], the inhibition was determined as 44.3%.

For the molecule `NC(=S)c1ccc(-n2nc(C(F)(F)F)cc2-c2ccc3ccccc3c2)cc1`, the inhibition in vivo at 50 mg/kg in the assay on Rattus norvegicus [1] was 53.2%; in the assay on Rattus norvegicus [4] it was 46%; in the assay on Rattus norvegicus [5], 72.9%; in the assay on Rattus norvegicus [6], 92.9%.

Turning to `N#Cc1ccc(-n2nc(C(F)(F)F)cc2-c2ccccc2)cc1`, the inhibition in vivo at 50 mg/kg in the assay on Rattus norvegicus [1] worked out at 84.4%; in the assay with Rattus norvegicus [4] it was 91%; in the assay with Rattus norvegicus [5] it was 81.1%; with Rattus norvegicus [6] it was 91.9%. Further, in assay [2], the half-maximal inhibitory concentration (IC50) amounted to 1110 nM. For the same molecule, the inhibition in assay [3] came out at 97%.

For `N#Cc1ccc(-n2nc(C(F)(F)F)cc2-c2cccs2)cc1`, the inhibition in vivo at 50 mg/kg with Rattus norvegicus [1] stood at 57.8%; with Rattus norvegicus [4], 55.9%; with Rattus norvegicus [5], 71.4%; with Rattus norvegicus [6] it was 81.8%. In assay [3], the inhibition entry was “inactive”.

Turning to `COc1ccc(-c2cc(C(F)(F)F)nn2-c2ccc(C(N)=S)cc2)cc1`, the inhibition in vivo at 50 mg/kg in the assay with Rattus norvegicus [1] is 65.9%; with Rattus norvegicus [4], 52.9%; in the assay on Rattus norvegicus [5], 77.9%; in the assay with Rattus norvegicus [6], 78.8%.

Turning to `N#Cc1ccc(-n2nc(C(F)(F)F)cc2-c2ccco2)cc1`, the inhibition in vivo at 50 mg/kg in the assay on Rattus norvegicus [1] is 67.6%; with Rattus norvegicus [4] it was 61.6%; in the assay with Rattus norvegicus [5], 79.1%; with Rattus norvegicus [6] it was 79.8%. For the same molecule, the inhibition result in assay [3] was “inactive”.

Consider `NC(=S)c1ccc(-n2nc(C(F)(F)F)cc2-c2ccccc2)cc1`, for which the inhibition in vivo at 50 mg/kg in the assay on Rattus norvegicus [1] amounted to 49.7%; in the assay on Rattus norvegicus [4], 50%; with Rattus norvegicus [5], 74.9%; with Rattus norvegicus [6] it was 82.8%. For the same molecule, the 50% inhibitory concentration (IC50) in assay [2] was found to be 1420 nM. For the same molecule, in assay [3], the inhibition stood at 97.9%.
